From ChEMBL document CHEMBL1124366, “Synthesis and biological properties of N63-carboxamides of teicoplanin antibiotics. Structure-activity relationships” (J Med Chem, 1989) come the findings set out here.

Assay [1] relates to Streptococcus pyogenes. Nature of the assay: Subcutaneously administration into mice infected with Streptococcus pyogenes C 203. The format is functional. To be noted: sc. The gist of the method: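 Mice (five per treatment group, five groups) infected intraperitoneally with about 10⁵ cells of Strep. pyogenes C 203, about 100× the LD50. ED50 (mg/kg) was calculated from the percentage of mice surviving at each dose on day 7.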

In assay [2] the test system is Streptococcus pyogenes. Nature of the assay: In vitro minimum inhibitory concentration against Streptococcus pyogenes C 203. It is filed as functional.
The subject of the next assay is Enterococcus faecalis. Nature of the assay: In vitro minimum inhibitory concentration against Streptococcus faecalis ATCC 7080. The format is functional.
The subject of a further assay is Streptococcus pneumoniae. Nature of the assay: In vitro minimum inhibitory concentration against Streptococcus pneumoniae UC41. It is filed as functional.
The subject of another assay is Proteus vulgaris. The experiment in a line: In vitro minimum inhibitory concentration against Proteus vulgaris X 19 ATCC 881. It is filed as functional.
Assay [3] relates to Ac2-L-Lys-D-Ala-D-Ala peptide. The experiment in a line: Association constant with Ac2-L-Lys-D-Ala-D-Ala. Put shortly:
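UV difference spectroscopy at 24 ± 2 °C in 4-cm unthermostated cells. Antibiotic was at 30 μM in 10% MeOH in sodium phosphate buffer, pH 9, and titrated with Ac2-L-Lys-D-Ala-D-Ala. ΔA was monitored at 294 nm. Ka was taken from the slope of a Scatchard plot.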

The next assay has as its system Escherichia coli. The experiment in a line: In vitro minimum inhibitory concentration against Escherichia coli SKF 12140. It is filed as functional.
In the next assay the test system is Staphylococcus aureus. The experiment in a line: In vitro minimum inhibitory concentration against Staphylococcus aureus Tour. It is filed as functional.
Assay [4] deals with Staphylococcus epidermidis. The experiment in a line: In vitro minimum inhibitory concentration against Staphylococcus epidermis ATCC 12228. It is filed as functional.
For assay [5], the system named is Staphylococcus haemolyticus. Nature of the assay: In vitro minimum inhibitory concentration against Staphylococcus hemolyticus 602 cell line. The following applies: strain 602. It is filed as functional.
A further assay has as its system Pseudomonas aeruginosa. Nature of the assay: In vitro minimum inhibitory concentration against Pseudomonas aeruginosa ATCC 10145. The format is functional.

In brackets after ≈: the same amount, converted by molar mass.

In the assay on Streptococcus pyogenes [1], `CC(=O)N[C@@H]1[C@H](O[C@@H]2c3ccc(c(Cl)c3)Oc3cc4cc(c3O)Oc3ccc(cc3Cl)C[C@H]3NC(=O)[C@H](N)c5ccc(O)c(c5)Oc5cc(O)cc(c5)[C@H](NC3=O)C(=O)N[C@H]4C(=O)N[C@H]3C(=O)N[C@@H]2C(=O)N[C@H](C(=O)O)c2cc(O)cc(O)c2-c2cc3ccc2O)O[C@@H](CO)[C@@H](O)[C@@H]1O` returned an ED50 of 2.46 mg/kg. For the same compound, the MIC against Streptococcus pyogenes [2] was 0.5 µg/mL (≈ 0.357 µM); against Enterococcus faecalis it was 1 µg/mL (≈ 0.713 µM); against Streptococcus pneumoniae, 1 µg/mL (≈ 0.713 µM); against Proteus vulgaris, more than 128 µg/mL; against Escherichia coli, more than 128 µg/mL; against Staphylococcus aureus it was 0.5 µg/mL (≈ 0.357 µM). Besides, the MIC in assay [4] was 0.12 µg/mL (≈ 0.0856 µM). The compound further came in with a Ka in [3] of 32000 M⁻¹.

On to `CC(=O)NC1C(O[C@@H]2c3ccc(c(Cl)c3)Oc3cc4cc(c3O)Oc3ccc(cc3Cl)C[C@H]3NC(=O)[C@H](N)c5ccc(O)c(c5)Oc5cc(O)cc(c5)[C@H](NC3=O)C(=O)N[C@H]4C(=O)N[C@H]3C(=O)N[C@@H]2C(=O)N[C@H](C(=O)NCCN2CCOCC2)c2cc(O)cc(O)c2-c2cc3ccc2O)OC(CO)C(O)C1O` (stereo partly specified), for which the MIC with Streptococcus pyogenes [2] was 0.5 µg/mL (≈ 0.33 µM); against Enterococcus faecalis, 0.5 µg/mL (≈ 0.33 µM); in the assay with Streptococcus pneumoniae it was 1 µg/mL (≈ 0.66 µM); against Proteus vulgaris, more than 128 µg/mL; against Escherichia coli it was more than 128 µg/mL; with Staphylococcus aureus it was 0.12 µg/mL (≈ 0.0792 µM). The compound further showed an MIC in assay [4] of 0.12 µg/mL (≈ 0.0792 µM). This compound displayed a Ka in [3] of 34000 M⁻¹.

Compound `NCCCCNC(=O)[C@H]1NC(=O)[C@H]2NC(=O)[C@H](NC(=O)[C@@H]3NC(=O)[C@H]4NC(=O)[C@@H](Cc5ccc(c(Cl)c5)Oc5cc3cc(c5O)Oc3ccc(cc3Cl)[C@H]2O)NC(=O)[C@H](N)c2ccc(O)c(c2)Oc2cc(O)cc4c2)c2ccc(O)c(c2)-c2c(O)cc(O)cc21` had an ED50 in the assay on Streptococcus pyogenes [1] of 0.54 mg/kg. In addition, the MIC turned out to be 0.06 µg/mL (≈ 0.0473 µM) with Streptococcus pyogenes [2]; 0.12 µg/mL (≈ 0.0946 µM) with Enterococcus faecalis; 0.12 µg/mL (≈ 0.0946 µM) in the assay with Streptococcus pneumoniae; 0.12 µg/mL (≈ 0.0946 µM) in [5]; 32 µg/mL (≈ 25.2 µM) in the assay with Proteus vulgaris; 8 µg/mL (≈ 6.3 µM) in the assay with Escherichia coli. Besides, the figures for the MIC (with Staphylococcus aureus; in the assay with Pseudomonas aeruginosa; in [4]) were 0.06 µg/mL (≈ 0.0473 µM), 32 µg/mL (≈ 25.2 µM) and 0.06 µg/mL (≈ 0.0473 µM), respectively.

As to `CN(C)CCNC(=O)[C@H]1NC(=O)[C@H]2NC(=O)[C@H](NC(=O)[C@@H]3NC(=O)[C@H]4NC(=O)[C@@H](Cc5ccc(c(Cl)c5)Oc5cc3cc(c5O)Oc3ccc(cc3Cl)[C@H]2O)NC(=O)[C@H](N)c2ccc(O)c(c2)Oc2cc(O)cc4c2)c2ccc(O)c(c2)-c2c(O)cc(O)cc21`, in the assay on Streptococcus pyogenes [1], the ED50 amounted to 1.25 mg/kg. For the same compound, the MIC with Streptococcus pyogenes [2] came out at 0.06 µg/mL (≈ 0.0473 µM); against Enterococcus faecalis, 0.12 µg/mL (≈ 0.0946 µM); in the assay on Streptococcus pneumoniae, 0.12 µg/mL (≈ 0.0946 µM); in assay [5] it was 0.06 µg/mL (≈ 0.0473 µM); with Proteus vulgaris, 32 µg/mL (≈ 25.2 µM); in the assay with Escherichia coli, 4 µg/mL (≈ 3.15 µM). The MIC was found to be 0.06 µg/mL (≈ 0.0473 µM) in the assay with Staphylococcus aureus, 16 µg/mL (≈ 12.6 µM) with Pseudomonas aeruginosa and 0.06 µg/mL (≈ 0.0473 µM) in assay [4].

`CNCCCN(C)C(=O)[C@H]1NC(=O)[C@H]2NC(=O)[C@H](NC(=O)[C@@H]3NC(=O)[C@H]4NC(=O)[C@@H](Cc5ccc(c(Cl)c5)Oc5cc3cc(c5O)Oc3ccc(cc3Cl)[C@H]2O)NC(=O)[C@H](N)c2ccc(O)c(c2)Oc2cc(O)cc4c2)c2ccc(O)c(c2)-c2c(O)cc(O)cc21` returned an ED50 with Streptococcus pyogenes [1] of 0.95 mg/kg. In addition, the MIC stood at 0.06 µg/mL (≈ 0.0468 µM) in the assay with Streptococcus pyogenes [2]; 0.12 µg/mL (≈ 0.0935 µM) against Enterococcus faecalis; 0.12 µg/mL (≈ 0.0935 µM) against Streptococcus pneumoniae; 0.06 µg/mL (≈ 0.0468 µM) in assay [5]; 32 µg/mL (≈ 24.9 µM) with Proteus vulgaris; 2 µg/mL (≈ 1.56 µM) against Escherichia coli. Moreover, the MIC in the assay with Staphylococcus aureus stood at 0.06 µg/mL (≈ 0.0468 µM); in the assay with Pseudomonas aeruginosa, 16 µg/mL (≈ 12.5 µM); in [4], 0.06 µg/mL (≈ 0.0468 µM).

In turn, `NCCNC(=O)[C@H]1NC(=O)[C@H]2NC(=O)[C@H](NC(=O)[C@@H]3NC(=O)[C@H]4NC(=O)[C@@H](Cc5ccc(c(Cl)c5)Oc5cc3cc(c5O)Oc3ccc(cc3Cl)[C@H]2O)NC(=O)[C@H](N)c2ccc(O)c(c2)Oc2cc(O)cc4c2)c2ccc(O)c(c2)-c2c(O)cc(O)cc21` yielded an ED50 in the assay with Streptococcus pyogenes [1] of 1.25 mg/kg. Moreover, the MIC against Streptococcus pyogenes [2] was determined as 0.06 µg/mL (≈ 0.0483 µM); against Enterococcus faecalis, 0.12 µg/mL (≈ 0.0967 µM); with Streptococcus pneumoniae, 0.12 µg/mL (≈ 0.0967 µM); in [5], 0.12 µg/mL (≈ 0.0967 µM); with Proteus vulgaris, 16 µg/mL (≈ 12.9 µM); with Escherichia coli it was 4 µg/mL (≈ 3.22 µM). Moreover, the results for the MIC (in the assay on Staphylococcus aureus; with Pseudomonas aeruginosa; in assay [4]) were 0.06 µg/mL (≈ 0.0483 µM), 16 µg/mL (≈ 12.9 µM) and 0.03 µg/mL (≈ 0.0242 µM), respectively.

Compound `CCNCCNC(=O)[C@H]1NC(=O)[C@H]2NC(=O)[C@H](NC(=O)[C@@H]3NC(=O)[C@H]4NC(=O)[C@@H](Cc5ccc(c(Cl)c5)Oc5cc3cc(c5O)Oc3ccc(cc3Cl)[C@H]2O)NC(=O)[C@H](N)c2ccc(O)c(c2)Oc2cc(O)cc4c2)c2ccc(O)c(c2)-c2c(O)cc(O)cc21` showed an ED50 with Streptococcus pyogenes [1] of 1.25 mg/kg. The MIC with Streptococcus pyogenes [2] turned out to be 0.06 µg/mL (≈ 0.0473 µM); in the assay on Enterococcus faecalis, 0.12 µg/mL (≈ 0.0946 µM); in the assay on Streptococcus pneumoniae it was 0.12 µg/mL (≈ 0.0946 µM); in [5], 0.12 µg/mL (≈ 0.0946 µM); against Proteus vulgaris, 64 µg/mL (≈ 50.4 µM); against Escherichia coli it was 8 µg/mL (≈ 6.3 µM). Also, the MIC is 0.06 µg/mL (≈ 0.0473 µM) against Staphylococcus aureus, 32 µg/mL (≈ 25.2 µM) against Pseudomonas aeruginosa and 0.06 µg/mL (≈ 0.0473 µM) in assay [4].

As for `CN(C)CCN(C)C(=O)[C@H]1NC(=O)[C@H]2NC(=O)[C@H](NC(=O)[C@@H]3NC(=O)[C@H]4NC(=O)[C@@H](Cc5ccc(c(Cl)c5)Oc5cc3cc(c5O)Oc3ccc(cc3Cl)[C@H]2O)NC(=O)[C@H](N)c2ccc(O)c(c2)Oc2cc(O)cc4c2)c2ccc(O)c(c2)-c2c(O)cc(O)cc21`, the 50% effect level in the assay with Streptococcus pyogenes [1] (ED50) was put at a dose of 1.25 mg/kg. The MIC against Streptococcus pyogenes [2] came to 0.06 µg/mL (≈ 0.0468 µM); in the assay on Enterococcus faecalis, 0.12 µg/mL (≈ 0.0935 µM); against Streptococcus pneumoniae, 0.06 µg/mL (≈ 0.0468 µM); in assay [5], 0.06 µg/mL (≈ 0.0468 µM); in the assay on Proteus vulgaris, 64 µg/mL (≈ 49.9 µM); against Escherichia coli it was 8 µg/mL (≈ 6.23 µM). For the same compound, the figures for the MIC (in the assay on Staphylococcus aureus; in the assay with Pseudomonas aeruginosa; in assay [4]) were 0.06 µg/mL (≈ 0.0468 µM), 64 µg/mL (≈ 49.9 µM) and 0.06 µg/mL (≈ 0.0468 µM), respectively.

Compound `CC(=O)NC1C(O[C@@H]2c3ccc(c(Cl)c3)Oc3cc4cc(c3O)Oc3ccc(cc3Cl)C[C@H]3NC(=O)[C@H](N)c5ccc(O)c(c5)Oc5cc(O)cc(c5)[C@H](NC3=O)C(=O)N[C@H]4C(=O)N[C@H]3C(=O)N[C@@H]2C(=O)N[C@H](C(=O)NCCCN(C)C)c2cc(O)cc(O)c2-c2cc3ccc2O)OC(CO)C(O)C1O` (stereo partly specified) showed an ED50 in the assay with Streptococcus pyogenes [1] of 2.2 mg/kg. In addition, the MIC in the assay on Streptococcus pyogenes [2] was 0.12 µg/mL (≈ 0.0807 µM); with Enterococcus faecalis, 0.25 µg/mL (≈ 0.168 µM); against Streptococcus pneumoniae, 0.25 µg/mL (≈ 0.168 µM); against Proteus vulgaris it was more than 128 µg/mL; against Escherichia coli, 64 µg/mL (≈ 43.1 µM); in the assay on Staphylococcus aureus, 0.12 µg/mL (≈ 0.0807 µM). The compound also registered an MIC in assay [4] of 0.06 µg/mL (≈ 0.0404 µM). The Ka in assay [3] worked out at 54000 M⁻¹.

One may read the ED50 as the dose that gives a 50% effect, or the effect in half of the subjects.
